Assay results: ChEMBL document CHEMBL1153001 (Eur J Med Chem, 2009)

Key:
[1] = Cytotoxicity against human HEL cells assessed as reduction in cell growth after 3 days; format: cell-based
In short: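 HEL cell suspensions seeded into wells holding varying compound concentrations. Grown 3 days at 37 °C in humidified CO2 incubator. Viable cells counted with a Coulter Counter. CC50 = concentration lowering viable cell number by 50%.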

Human alphaherpesvirus 3 [2] = assay: Antiviral activity against thymidine kinase deficient Varicella zoster virus 07/1 infected in human HEL cells assessed as inhibition of virus-induced cytopathicity after 5 days; format: functional, organism-based; settings: Human alphaherpesvirus 3, 07/1, HEL, 120 h
In short: (§1)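 Confluent HEL cell cultures infected with 20 PFU/well VZV; after 2 h adsorption, residual virus removed and serial compound dilutions added. Incubated 5 days at 37 °C, 5% CO2, then fixed and stained. Plaques counted against untreated control.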

Human alphaherpesvirus 3 [3] = assay: Antiviral activity against Varicella zoster virus OKA infected in human HEL cells assessed as inhibition of virus-induced cytopathicity after 5 days; format: functional, organism-based; settings: Human alphaherpesvirus 3, OKA, 120 h; in short: as §1
Human betaherpesvirus 5 [4] = assay: Antiviral activity against human cytomegalovirus AD169 infected in human HEL cells assessed as inhibition of virus-induced cytopathicity after 7 days post infection; format: functional, organism-based; settings: Human betaherpesvirus 5, AD169, HEL, 168 h
In short: (§2)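 Confluent HEL cell cultures in microtiter plates inoculated with 100 PFU CMV. After 2 h adsorption, residual virus removed and cells incubated with varying compound concentrations. Read once cytopathicity was complete in virus controls, usually 7 days post-infection.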

Human betaherpesvirus 5 [5] = assay: Antiviral activity against human cytomegalovirus Davis infected in human HEL cells assessed as inhibition of virus-induced cytopathicity after 7 days post infection; format: functional, organism-based; settings: Human betaherpesvirus 5, Davis, 168 h
In short: as §2, with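 “post-infection. EC50 = concentration giving 50% reduction in plaque formation/cytopathicity.” for “post-infection.”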

[6] = Cytotoxicity against human HEL cells assessed as microscopically detectable morphological alterations after 3 days; format: cell-based
In short: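 HEL cell cultures exposed to varying compound concentrations. Cells examined microscopically for changes in morphology. MCC = lowest concentration producing a detectable alteration of cell morphology.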

Human alphaherpesvirus 3 [7] = assay: Antiviral activity against Varicella zoster virus YS infected in human HEL cells assessed as inhibition of virus induced cytopathicity after 5 days; format: functional, organism-based; settings: Human alphaherpesvirus 3, YS, 120 h
In short: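 Confluent HEL cell cultures infected with 20 PFU/well VZV; after 2 h adsorption, residual virus removed and serial compound dilutions added. Incubated 5 days at 37 °C, 5% CO2, then fixed and stained. Plaques counted against untreated control. EC50 = concentration cutting plaque formation by 50%.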

Human alphaherpesvirus 3 [8] = assay: Ratio of compound EC50 to RA-5021 EC50 for Varicella zoster virus YS infected in human HEL cells assessed as inhibition of virus induced cytopathicity after 5 days; format: functional
Human alphaherpesvirus 3 [9] = assay: Ratio of compound EC50 to RA-5021 EC50 for Varicella zoster virus OKA infected in human HEL cells assessed as inhibition of virus induced cytopathicity after 5 days; format: functional
Human alphaherpesvirus 3 [10] = assay: Ratio of compound EC50 to Acyclovir EC50 for Varicella zoster virus OKA infected in human HEL cells assessed as inhibition of virus induced cytopathicity after 5 days; format: functional
Human alphaherpesvirus 3 [11] = assay: Ratio of compound EC50 to Acyclovir EC50 for Varicella zoster virus YS infected in human HEL cells assessed as inhibition of virus induced cytopathicity after 5 days; format: functional

Structure (SMILES)	CC50 at 72 h [1] [µM]	EC50 (Human alphaherpesvirus 3 [2]) [µM]	EC50 (Human alphaherpesvirus 3 [3]) [µM]	EC50 (Human betaherpesvirus 5 [4]) [µM]	EC50 (Human betaherpesvirus 5 [5]) [µM]	MCC at 72 h [6] [µM]	EC50 (Human alphaherpesvirus 3 [7]) [µM]	Ratio EC50 (Human alphaherpesvirus 3 [8])	Ratio EC50 (Human alphaherpesvirus 3 [9])	Ratio EC50 (Human alphaherpesvirus 3 [10])	Ratio EC50 (Human alphaherpesvirus 3 [11])
O=c1c2ncn(COCCO)c2nc2[nH]c(-c3ccco3)cn12	> 100	> 100	16.4	> 100	> 100	> 100					
Nc1ccn(C[C@@H](CO)OCP(=O)(O)O)c(=O)n1 [CIDOFOVIR]	54			1.6		≥ 254					
O=c1c2ncn(CC3(CO)CC3CO)c2nc2[nH]c(-c3cccs3)cn12 (centres undefined)	> 100	71.5	0.32	> 100	50.2	> 100	0.38	1.3	2.5		
Nc1nc(O)c2ncn(CC3(CO)CC3CO)c2n1 (centres undefined)	> 100	25.8	0.13	100	44.7	> 100	0.3			14	7
O=c1[nH]c(=O)n([C@H]2C[C@H](O)[C@@H](CO)O2)cc1/C=C/Br [BRIVUDINE]	432	157				> 1200	0.026				
O=c1c2ncn(COCCO)c2nc2[nH]c(-c3cccs3)cn12	> 100	> 100	5.8	> 100	100	> 100	7.9				
O=c1c2ncn(CC3(CO)CC3CO)c2nc2[nH]c(-c3ccccc3)cn12 (centres undefined)								2	3		
O=c1c2ncn(COCCO)c2nc2[nH]c(-c3ccc(Br)s3)cn12	> 100	> 100	8.7	> 100	100	> 100	10				
O=c1c2ncn(CC3(CO)CC3CO)c2nc2[nH]c(-c3ccco3)cn12 (cis isomer)	> 100	> 100	0.42	> 100	> 100	> 100	0.64	2.1	3.2		
O=c1c2ncn(CC3(CO)CC3CO)c2nc2[nH]c(-c3ccc(Br)s3)cn12 (centres undefined)	> 100	> 100	0.93	> 100	76.5	> 100	0.87	2.9	7		
Nc1nc2c(ncn2COC(CO)CO)c(=O)[nH]1 [GANCICLOVIR]	221	2.5	0.59	12.6		> 1580	1.1				
Nc1nc2c(ncn2COCCO)c(=O)[nH]1 [ACYCLOVIR]	782				45		2				
